Molecules are shown by their SMILES.

System in the first data set: not listed separately
Description: pKa value for the compound was determined. It counts as physicochemical.
By pKa is commonly meant the negative logarithm of the acid dissociation constant. Low readings indicate a group that gives up its proton readily, high ones a group that holds its proton tightly. Take `O=C1NC(=O)[C@@]2(CCOc3ccc(F)cc32)N1` [SORBINIL]: the pKa was found to be 7.85.

The target in another data set is Aldo-keto reductase family 1 member B1 (Rattus norvegicus) (UniProt P07943). Kind of data set: Inhibition of rat lens aldose reductase at 50 uM. In a few lines: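 Enzyme partially purified from rat lenses. Each compound was tested at a single concentration of 50 μM, and percent inhibition was determined by the Hayman and Kinoshita method.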
As a reminder, the inhibition is how much of the control response was suppressed. The low end stands for a weak effect, the high end for a strong effect. The molecule `O=C1NOC(=O)C1CC[S+]([O-])c1ccccc1` (configuration not stated) came in with an inhibition of 19%.

Turning to `O=C1NOC(=O)C1c1ccccn1` (configuration not stated), the inhibition is 6.5%.

The molecule `COc1cccc(C2C(=O)NOC2=O)c1` (configuration not stated) came in with an inhibition of 75%.

With `O=C1NOC(=O)C1c1ccccc1C(F)(F)F` (configuration not stated), the inhibition is 80%.

Molecule `O=C(O)CN1C(=O)c2cccc3cccc(c23)C1=O` displayed an inhibition of 87%.

As for `O=C1NOC(=O)C1CCS(=O)(=O)c1ccccc1` (configuration not stated), the inhibition came to 32%.

Molecule `O=C1NOC(=O)C12Cc1cccc3cccc(c13)C2` came in with an inhibition of 5.1%.

In the case of `COc1ccccc1C1C(=O)NOC1=O` (configuration not stated), the inhibition worked out at 0%.

Molecule `CC(=O)Nc1ccc(C2(C)C(=O)NOC2=O)cc1` (configuration not stated) returned an inhibition of 16%.

`O=C1NOC(=O)C1c1cccnc1` (configuration not stated) yielded an inhibition of 37%.

`O=C1NOC(=O)C1CCOc1ccccc1` (configuration not stated): the inhibition came out at 35%.

(Values after ChEMBL document CHEMBL1122083, “Isoxazolidine-3,5-diones as lens aldose reductase inhibitors” (J Med Chem, 1982).)
